According to ChEMBL document CHEMBL1146294 (Bioorg Med Chem Lett, 2007):

Key:
MCF7 = experiment: Antiproliferative activity against MCF7 cells; format: functional, cell-based; conditions: Homo sapiens
[1] = molecular target: Prostaglandin G/H synthase 1 (Homo sapiens) (UniProt P23219); experiment: Inhibition of COX1 by human platelet assay; design: concentration or dose not given beside the values; conditions: concentration not given here
Outline: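 Enzyme activities measured in human platelets incubated for 60 min in buffer solution at 37 °C. 12-LOX activity was read out as formation of 12(S)-HETE. COX-1 activity was read out as formation of its eicosanoid product.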

[2] = Stability in phosphate buffer; format: physicochemical
HT-29 = experiment: Antiproliferative activity against HT29 cells; format: functional, cell-based; conditions: Homo sapiens
[3] = system: Arachidonate 12-lipoxygenase, platelet type (Homo sapiens); experiment: Inhibition of LOX12 by human platelet assay; design: concentration or dose not given beside the values; conditions: concentration not given here

Chain of Prostaglandin G/H synthase 1 (Homo sapiens) (P23219 whole entry): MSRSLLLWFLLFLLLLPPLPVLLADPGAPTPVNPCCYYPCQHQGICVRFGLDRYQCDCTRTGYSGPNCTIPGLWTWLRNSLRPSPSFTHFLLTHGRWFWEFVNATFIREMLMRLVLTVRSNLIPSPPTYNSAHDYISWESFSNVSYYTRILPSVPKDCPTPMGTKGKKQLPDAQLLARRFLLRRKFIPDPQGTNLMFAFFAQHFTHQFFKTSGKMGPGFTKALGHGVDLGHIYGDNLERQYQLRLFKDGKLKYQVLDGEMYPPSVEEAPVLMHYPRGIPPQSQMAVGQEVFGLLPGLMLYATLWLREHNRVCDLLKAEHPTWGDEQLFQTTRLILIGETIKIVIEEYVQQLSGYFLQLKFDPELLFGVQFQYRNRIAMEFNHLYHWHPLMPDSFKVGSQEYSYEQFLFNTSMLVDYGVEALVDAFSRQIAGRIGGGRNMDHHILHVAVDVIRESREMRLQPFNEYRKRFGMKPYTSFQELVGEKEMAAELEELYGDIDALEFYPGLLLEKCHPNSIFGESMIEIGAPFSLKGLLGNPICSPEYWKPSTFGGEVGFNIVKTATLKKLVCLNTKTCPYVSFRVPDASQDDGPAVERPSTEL

SMILES | IC50 (MCF7) | inhibition [1] | Stability [2] | IC50 (HT-29) | inhibition [3]
CC(=O)OCC(OC(C)=O)C(OC(C)=O)C(Cn1c2nc(=O)n(CCCCOC(=O)C(C)c3ccc(CC(C)C)cc3)c(=O)c-2nc2cc(C)c(C)cc21)OC(C)=O (stereo not drawn) | 9.5 µM | 37% | Stable | 10.5 µM | < 11%
CC(=O)OCC(OC(C)=O)C(OC(C)=O)C(Cn1c2nc(=O)n(CCO)c(=O)c-2nc2cc(C)c(C)cc21)OC(C)=O (stereo not drawn) | > 100 µM | – | – | > 100 µM | –
CC(=O)OCC(OC(C)=O)C(OC(C)=O)C(Cn1c2nc(=O)n(CCOC(=O)C(C)c3ccc(CC(C)C)cc3)c(=O)c-2nc2cc(C)c(C)cc21)OC(C)=O (stereo not drawn) | 14.9 µM | 15% | Stable | 12.7 µM | < 11%
CC(=O)OCC(OC(C)=O)C(OC(C)=O)C(Cn1c2nc(=O)[nH]c(=O)c-2nc2cc(C)c(C)cc21)OC(C)=O (stereo not drawn) | 53.4 µM | – | – | 90.9 µM | –
O=c1[nH]cc(F)c(=O)[nH]1 [FLUOROURACIL] | – | – | – | 7.3 µM | –
CC(=O)OCC(OC(C)=O)C(OC(C)=O)C(Cn1c2nc(=O)n(CCCCCOC(=O)C(C)c3ccc(CC(C)C)cc3)c(=O)c-2nc2cc(C)c(C)cc21)OC(C)=O (stereo not drawn) | 9.5 µM | 43% | Stable | 13.1 µM | < 11%
CC(=O)OCC(OC(C)=O)C(OC(C)=O)C(Cn1c2nc(=O)n(CCCOC(=O)C(C)c3ccc(CC(C)C)cc3)c(=O)c-2nc2cc(C)c(C)cc21)OC(C)=O (stereo not drawn) | 7.8 µM | 15% | Stable | 9.3 µM | < 11%
CC(=O)OCC(OC(C)=O)C(OC(C)=O)C(Cn1c2nc(=O)n(COC(=O)C(C)c3ccc(CC(C)C)cc3)c(=O)c-2nc2cc(C)c(C)cc21)OC(C)=O (stereo not drawn) | 12.3 µM | 15% | Stable | 12.1 µM | < 11%
CC(C)Cc1ccc([C@H](C)C(=O)O)cc1 [DEXIBUPROFEN] | 795 µM | 90% | – | > 1000 µM | –
